Among the data in ChEMBL document CHEMBL3352734, “Reniochalistatins A-E, cyclic peptides from the marine sponge Reniochalina stalagmitis” (J Nat Prod, 2014) are inhibition and IC50 values, retold here.

Structures are written as SMILES. pIC50: −log10 of the molar value. Activity calls are given as the source filed them. The rule behind the calls is not given here. Peptide text beside a SMILES is read from it.

Common to all, as to type: functional, cell-based
For one assay, the system named is HepG2. The assay is described as follows: Cytotoxicity against human HepG2 cells after 72 hrs by MTS assay. The conditions noted are these: for pIC50: HepG2, 72 h. The procedure, abridged: (§1)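 HeLa (cervical) and HepG2 (hepatoma) cells kept in high-glucose DMEM with 10% FBS, 5% CO2, 37 °C. Plated at 1 × 10^4 cells/well for 24 h, then treated with graded sample concentrations for 72 h. Viability by MTS reduction over 2 h, measured at 490 nm with 690 nm reference.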

Another assay relates to MGC-803. The assay is described as follows: Cytotoxicity against human MGC803 cells after 72 hrs by MTS assay. The conditions noted are these: for pIC50: MGC-803, 72 h. The procedure, abridged: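 Gastric MGC-803 line maintained in RPMI-1640 plus 10% FBS, 37 °C, 5% CO2. Cells seeded at 1 × 10^4/well, incubated 24 h, then given medium with varying sample concentrations for 72 h. After 2 h with MTS, absorbance taken at 490 nm (reference 690 nm).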
(In general: Tetrazolium assays rely on reduction of a dye to a coloured formazan, in cell work by metabolically active cells.)

In the next assay the test system is HL-60. Briefly: (§2) Cytotoxicity against human HL60 cells after 72 hrs by MTS assay. In short, it runs like this: (§3)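 HL-60 (human leukemia) grown in RPMI-1640 with 20% FBS at 37 °C, 5% CO2. Seeded at 1 × 10^4 cells/well and left 24 h, then exposed to a range of sample concentrations for 72 h. MTS added for 2 h; absorbance read at 490 nm against a 690 nm reference.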

Another assay has as its system HeLa. Briefly: Cytotoxicity against human HeLa cells after 72 hrs by MTS assay. In short, it runs like this:
as §1

Assay [1] can be described thus: as §2. Conditions: HL-60, 72 h. The procedure, abridged:
as §3

A further assay has as its system RPMI-8226. Briefly: Cytotoxicity against human RPMI8226 cells after 72 hrs by MTS assay. The conditions noted are these: RPMI-8226, 72 h.

Take `CC[C@H](C)[C@@H]1NC(=O)[C@H](Cc2ccccc2)NC(=O)[C@@H]2CCCN2C(=O)[C@H](Cc2ccccc2)NC(=O)[C@@H]2CCCN2C(=O)[C@@H]2CCCN2C(=O)[C@H](Cc2ccccc2)NC1=O` (cyclo(FIFPPFP)): the inhibition entry in the assay with HepG2, in the assay on MGC-803, with HL-60 and in the assay on HeLa was “inactive” in each case.
As for `CC[C@H](C)[C@@H]1NC(=O)[C@@H]2CCCN2C(=O)[C@H](Cc2ccccc2)NC(=O)[C@H](Cc2ccc(O)cc2)NC(=O)[C@H]([C@@H](C)CC)NC(=O)[C@@H]2CCCN2C(=O)[C@H](Cc2ccccc2)NC1=O` (cyclo(FPIFPIY)), the inhibition entry in the assay with HepG2, with MGC-803, in the assay with HL-60 and in the assay on HeLa was “inactive” throughout.
For the molecule `CC[C@H](C)[C@@H]1NC(=O)[C@@H]2CCCN2C(=O)[C@H](CC(C)C)NC(=O)[C@@H]2CCCN2C(=O)[C@H](CC(C)C)NC(=O)[C@H](Cc2ccc(O)cc2)NC(=O)[C@H](Cc2ccccc2)NC1=O` (cyclo(FYLPLPI)), the inhibition entry with HepG2, with MGC-803, in the assay with HL-60 and in the assay on HeLa was “inactive” in each case.
Usually pIC50 stands for −log10 of the IC50, conventionally taken in molar units. A lower pIC50 goes with a large IC50. Consider `CC[C@H](C)[C@@H]1NC(=O)[C@H](C(C)C)NC(=O)[C@@H]2CCCN2C(=O)[C@H](Cc2c[nH]c3ccccc23)NC(=O)[C@H](CC(C)C)NC(=O)[C@@H]2CCCN2C(=O)[C@H]([C@@H](C)CC)NC(=O)[C@@H]2CCCN2C1=O` (cyclo(IPIPLWPV)), for which the pIC50 in the assay on HepG2 is less than 4.70; in the assay with MGC-803 it was 5.01; in assay [1] it was less than 4.70; with HeLa, 4.76; in the assay with RPMI-8226 it was 5.31.
Consider `CC[C@H](C)[C@@H]1NC(=O)[C@H](C(C)C)NC(=O)[C@H](CC(N)=O)NC(=O)[C@@H]2CCCN2C(=O)[C@H](CC(C)C)NC(=O)[C@H](CC(C)C)NC(=O)[C@@H]2CCCN2C1=O` (cyclo(IPLLPNV)), for which the inhibition entry in the assay with HepG2, with MGC-803, in the assay with HL-60 and in the assay with HeLa was “inactive” in each case.
In the case of `COc1cccc2c1C(=O)c1c(O)c3c(c(O)c1C2=O)C[C@@](O)(C(=O)CO)C[C@@H]3O[C@H]1C[C@H](N)[C@H](O)[C@H](C)O1` [DOXORUBICIN], the negative-log IC50 (pIC50) in the assay with HepG2 was 6.40; with MGC-803 it was 7.00; in assay [1] it was 6.70; with HeLa it was 6.30.
